One series deals with OVCAR-5. Description: Growth inhibition of human OVCAR5 cells after 48 hrs by sulforhodamine B assay. The format is functional. Particulars: OVCAR-5, 48 h. An outline of the steps:
(§1)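 Cells were plated at 5000–40,000 cells/well, depending on doubling time, and preincubated 24 h at 37 °C in 5% CO2. Time-zero plates were TCA-fixed at drug addition. Compounds were dissolved in DMSO and tested at five concentrations (10-fold or ½-log dilutions) for 48 h. Cells were fixed with cold TCA, stained with 0.4% sulforhodamine B and read at 515 nm. GI50 was taken as the concentration giving 50% growth.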
On the technique in general: Sulforhodamine B stains cellular protein and so reports cell mass.

A further series relates to OVCAR-4. Kind of series: Growth inhibition of human OVCAR4 cells after 48 hrs by sulforhodamine B assay. The format is functional. Particulars: OVCAR-4, 48 h. Summed up: as §1
The next series has as its system OVCAR-3. Description: Growth inhibition of human OVCAR3 cells after 48 hrs by sulforhodamine B assay. As to conditions: OVCAR-3, 48 h. It counts as functional. An outline of the steps:
as §1

For the next series, the system named is MDA-MB-231. Description: Growth inhibition of human MDA-MB-231cells after 48 hrs by sulforhodamine B assay. The format is functional. As to conditions: MDA-MB-231, 48 h. Summed up:
as §1

The next series has as its system SK-OV-3. Description: Growth inhibition of human SKOV3 cells after 48 hrs by sulforhodamine B assay. It counts as functional. Particulars: SK-OV-3, 48 h. An outline of the steps:
as §1

The next series has as its system OVCAR-8. Description: Growth inhibition of human OVCAR8 cells after 48 hrs by sulforhodamine B assay. The format is functional. As to conditions: OVCAR-8, 48 h. An outline of the steps: as §1
For another series, the system named is MDA-MB-435. Description: Growth inhibition of human MDA-MB-435 cells after 48 hrs by sulforhodamine B assay. Particulars: MDA-MB-435, 48 h. The format is functional. An outline of the steps: as §1
Another series has as its system MDA-N. Description: Growth inhibition of human MDA-N cells after 48 hrs by sulforhodamine B assay. It counts as functional. An outline of the steps:
as §1

Series [1] can be described thus: Growth inhibition of human Hs 578T cells after 48 hrs by sulforhodamine B assay. It counts as functional. An outline of the steps:
as §1

A further series has as its system T47D. Description: Growth inhibition of human T47D cells after 48 hrs by sulforhodamine B assay. The format is functional. Summed up:
as §1

Series [2] can be described thus: Acute toxicity in mouse after 24 hrs. It counts as organism-based. As to conditions: in vivo. Summed up: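 Adult mice of both sexes, acclimatized 1 week (12 h light/dark, 21–23 °C), fasted 12 h before dosing. 30 mice in 6 groups of 5 each got a single oral gavage dose, at different dose levels, of a fine-powder aqueous suspension. LD50 was determined, with values as group means of five mice.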

In the next series the test system is BT-549. Description: Growth inhibition of human BT549 cells after 48 hrs by sulforhodamine B assay. The format is functional. Particulars: BT-549, 48 h. An outline of the steps: as §1
The next series relates to NCI/ADR-RES. Kind of series: Growth inhibition of human NCI/ADR-RES cells after 48 hrs by sulforhodamine B assay. The format is functional. An outline of the steps:
as §1

Another series relates to IGROV-1. Kind of series: Growth inhibition of human IGROV1 cells after 48 hrs by sulforhodamine B assay. Particulars: IGROV-1, 48 h. The format is functional. An outline of the steps: as §1
The test system of another series is MCF7. Description: Growth inhibition of human MCF7 cells after 48 hrs by sulforhodamine B assay. It counts as functional. As to conditions: MCF7, 48 h. An outline of the steps: as §1
The test system of series [3] is Rattus norvegicus. Description: Antiestrogenic activity in Sprague-Dawley rat assessed as reduction in estradiol induced uterine weight 0.06 ug, po after 8 days relative to letrozole. The format is functional. An outline of the steps: (§2)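 Immature ovariectomized female Sprague-Dawley rats (~55 g), groups of 12. Estradiol 0.03–0.05 given s.c. daily for 7 days, with test compound or letrozole reference at various doses up to 0.06 per animal, given orally in 0.5% carboxymethylcellulose. Controls received estradiol alone. Uterine weights were taken on day 8 and group means expressed as % reduction versus estradiol-only controls. Potency was taken relative to letrozole.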

In series [4] the test system is Rattus norvegicus. Description: Antiestrogenic activity in Sprague-Dawley rat assessed as reduction in estradiol induced uterine weight upto 0.06 ug, po after 8 days. Further details: scale not given: the % may be the effect or the level left. The format is functional. An outline of the steps: as §2

Bounds are passed on as bounds.

Results on 7 compounds are retold here after ChEMBL document CHEMBL1629506, “Design, synthesis and structure-activity relationship study of novel pyrazole-based heterocycles as potential antitumor agents” (Eur J Med Chem, 2010).

The GI50 is the concentration that inhibits growth by half. What is called LD50 is the dose at which mortality reaches 50%.

As to `CN(C)/C=C/C(=O)c1nn(-c2ccccc2)c(-c2ccccc2)c1C#N`, the GI50 in the series with OVCAR-5 is more than 100 µM; in the series with OVCAR-4, 63.8 µM; in the series with OVCAR-3 it was 98.8 µM; with MDA-MB-231 it was 50.4 µM; in the series on SK-OV-3, 23.8 µM; in the series on OVCAR-8, 75.8 µM. For the same compound, the GI50 with MDA-MB-435 is more than 100 µM; in the series with MDA-N, 45.4 µM; in series [1], more than 100 µM; with T47D, 30.2 µM; with BT-549, 31.1 µM; in the series with NCI/ADR-RES it was 90.6 µM. Also, the values for the GI50 in the series on IGROV-1 and in the series with MCF7 were 98 µM and 39.8 µM, respectively. In series [2], this compound displayed an LD50 at 24 h of 232 mg/kg. For the same compound, in the series on Rattus norvegicus [3], the potency ratio vs letrozole is 1.93. In addition, the Activity with Rattus norvegicus [4] was 41.98%.
In the case of `N#Cc1c(C(=O)/C=C/N2CCOCC2)nn(-c2ccccc2)c1-c1ccccc1`, the GI50 in the series on OVCAR-5 is 90.8 µM; with OVCAR-4, 62.8 µM; with OVCAR-3, 21.5 µM; with MDA-MB-231 it was more than 100 µM; in the series with SK-OV-3 it was 33.8 µM; in the series on OVCAR-8, more than 100 µM. The GI50 was more than 100 µM with MDA-MB-435; 38.4 µM in the series on MDA-N; more than 100 µM in series [1]; more than 100 µM in the series on T47D; 41.4 µM with BT-549; more than 100 µM in the series with NCI/ADR-RES. Also, the GI50 amounted to 88 µM in the series with IGROV-1 and 5.49 µM with MCF7. In series [2], the LD50 at 24 h is 463 mg/kg. Further, the potency ratio vs letrozole in the series on Rattus norvegicus [3] amounted to 2. Moreover, in the series with Rattus norvegicus [4], the Activity was determined as 43.43%.
As for `CC(=O)c1nn(-c2ccccc2)cc1C(=O)c1nn(-c2ccccc2)c(-c2ccccc2)c1C#N`, the GI50 with OVCAR-5 was 34.8 µM; in the series on OVCAR-4 it was 69.8 µM; with OVCAR-3, 66.8 µM; with MDA-MB-231, more than 100 µM; with SK-OV-3 it was 39.8 µM; with OVCAR-8, 62.8 µM. The GI50 was more than 100 µM in the series on MDA-MB-435; 0.077 µM in the series on MDA-N; 6.46 µM in [1]; 36.8 µM in the series on T47D; more than 100 µM with BT-549; more than 100 µM in the series on NCI/ADR-RES. The GI50 in the series on IGROV-1 was 96.8 µM; in the series on MCF7, 25.7 µM. The compound also showed an LD50 at 24 h in series [2] of 324 mg/kg. Besides, the potency ratio vs letrozole with Rattus norvegicus [3] came out at 1.49. Also, in the series on Rattus norvegicus [4], the Activity came to 32.45%.
Regarding `CCOC(=O)c1nn(-c2ccc(C)cc2)cc1C(=O)c1nn(-c2ccccc2)c(-c2ccccc2)c1C#N`, the GI50 is more than 100 µM with OVCAR-5; 5.46 µM in the series with OVCAR-4; 91.8 µM in the series on OVCAR-3; more than 100 µM in the series on MDA-MB-231; more than 100 µM with SK-OV-3; 9.18 µM in the series with OVCAR-8. The GI50 (in the series with MDA-MB-435; with MDA-N; in series [1]; with T47D; in the series on BT-549; in the series on NCI/ADR-RES) was more than 100 µM each time. The GI50 with IGROV-1 is 94.8 µM; with MCF7, more than 100 µM. In [2], this compound yielded an LD50 at 24 h of 274 mg/kg. In addition, in the series on Rattus norvegicus [3], the potency ratio vs letrozole amounted to 1.96. Moreover, the Activity in the series on Rattus norvegicus [4] is 42.83%.
Turning to `N#Cc1c(-c2nnc(-c3nn(-c4ccccc4)c(-c4ccccc4)c3C#N)c3nn(-c4ccccc4)cc23)nn(-c2ccccc2)c1-c1ccccc1`, the concentration for 50% growth inhibition (GI50) with OVCAR-5 was found to be 9.12 µM; in the series with OVCAR-4, 7.46 µM; with OVCAR-3, 7.26 µM; with MDA-MB-231, 52.4 µM; with SK-OV-3, 5.72 µM; in the series with OVCAR-8, 9.82 µM. For the same compound, the 50% growth inhibitory concentration (GI50) in the series on MDA-MB-435 was more than 100 µM; in the series with MDA-N it was more than 100 µM; in series [1] it was 94.4 µM; in the series with T47D, 81 µM; with BT-549, 11.8 µM; in the series on NCI/ADR-RES, 24.5 µM. Moreover, the GI50 stood at 13.3 µM in the series on IGROV-1 and 17.8 µM in the series on MCF7. Besides, the LD50 at 24 h in [2] amounted to 222 mg/kg. Also, the potency ratio vs letrozole in the series with Rattus norvegicus [3] was determined as 1.61. In addition, the Activity with Rattus norvegicus [4] was 34.87%.
As to `N#Cc1c(-c2nnc(-c3nn(-c4ccccc4)c(-c4ccccc4)c3C#N)c3nn(-c4ccc(Cl)cc4)cc23)nn(-c2ccccc2)c1-c1ccccc1`, the GI50 is more than 100 µM with OVCAR-5; 43.8 µM in the series on OVCAR-4; 95.8 µM in the series with OVCAR-3; 7.9 µM in the series with MDA-MB-231; 36.8 µM in the series with SK-OV-3; 61.8 µM in the series with OVCAR-8. Besides, the GI50 stood at 9.2 µM in the series on MDA-MB-435; 2.26 µM with MDA-N; 9.72 µM in [1]; 16 µM in the series on T47D; 1.02 µM in the series on BT-549; 7.46 µM in the series on NCI/ADR-RES. In addition, the GI50 with IGROV-1 stood at 98 µM; in the series on MCF7 it was 9.42 µM. In addition, the LD50 at 24 h in series [2] worked out at 112 mg/kg. Besides, the potency ratio vs letrozole with Rattus norvegicus [3] turned out to be 2. Also, the Activity in the series on Rattus norvegicus [4] was 43.41%.
On to `N#Cc1ccc(C(c2ccc(C#N)cc2)n2cncn2)cc1` [LETROZOLE], for which the GI50 was found to be 1.62 µM in the series on OVCAR-5; 0.88 µM in the series on OVCAR-4; 5.87 µM with OVCAR-3; 0.15 µM with MDA-MB-231; 1.09 µM with SK-OV-3; 4.5 µM in the series with OVCAR-8. Moreover, the GI50 came to 0.067 µM with MDA-MB-435; 1.61 µM in the series on MDA-N; 2.17 µM in [1]; 0.44 µM in the series with T47D; 0.89 µM in the series with BT-549; 1.16 µM in the series on NCI/ADR-RES. For the same compound, the GI50 is 0.095 µM with IGROV-1 and 0.7 µM in the series on MCF7. The compound further came in with an LD50 at 24 h in series [2] of 253 mg/kg. For the same compound, in the series on Rattus norvegicus [3], the potency ratio vs letrozole is 1. Also, the Activity with Rattus norvegicus [4] stood at 21.65%.
